Data from ChEMBL document CHEMBL1921671, “Benzisothiazolinone as a useful template for the design of new monoacylglycerol lipase inhibitors: investigation of the target residues and comparison with octhilinone” (Bioorg Med Chem Lett, 2011).
Substitutions are numbered along the chain they refer to. Calls of active or inactive are those of the source. No cut-off for these calls is given here.

Columns and labels:
[1] = target: T1, Monoglyceride lipase (Homo sapiens) (UniProt Q99685); assay: Inhibition of human recombinant MAGL assessed as [3H]oleoylglycerol hydrolysis at 1 mM after 10 mins by liquid scintillation counting
T1 sequence (whole entry): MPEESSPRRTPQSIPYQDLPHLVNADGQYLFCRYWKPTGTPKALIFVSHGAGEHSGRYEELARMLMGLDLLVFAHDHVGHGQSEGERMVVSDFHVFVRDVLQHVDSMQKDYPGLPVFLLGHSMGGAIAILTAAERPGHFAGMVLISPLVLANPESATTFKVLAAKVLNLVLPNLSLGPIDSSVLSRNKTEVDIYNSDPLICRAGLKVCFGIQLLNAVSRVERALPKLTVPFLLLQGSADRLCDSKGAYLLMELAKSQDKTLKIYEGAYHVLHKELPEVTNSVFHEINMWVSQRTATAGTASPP
In short: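 Single-concentration test at 10^-3 M against purified recombinant human MAGL, 5 ng. Inhibitor preincubated 10 min at 37 °C. [3H]-2-oleoylglycerol at 10 µM final hydrolysed 10 min at 37 °C in 50 mM Tris pH 8.0 with BSA. Reaction quenched with cold methanol/chloroform. Aqueous-layer radioactivity read by scintillation, blanks subtracted, and result expressed as % inhibition.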

[2] = target: T2, Fatty-acid amide hydrolase 1 (Homo sapiens) (UniProt O00519); assay: Inhibition of human recombinant FAAH assessed as conversion of [3H]AEA to [3H]ethanolamine at 1 mM after 10 mins by liquid scintillation counting
T2 sequence (whole entry): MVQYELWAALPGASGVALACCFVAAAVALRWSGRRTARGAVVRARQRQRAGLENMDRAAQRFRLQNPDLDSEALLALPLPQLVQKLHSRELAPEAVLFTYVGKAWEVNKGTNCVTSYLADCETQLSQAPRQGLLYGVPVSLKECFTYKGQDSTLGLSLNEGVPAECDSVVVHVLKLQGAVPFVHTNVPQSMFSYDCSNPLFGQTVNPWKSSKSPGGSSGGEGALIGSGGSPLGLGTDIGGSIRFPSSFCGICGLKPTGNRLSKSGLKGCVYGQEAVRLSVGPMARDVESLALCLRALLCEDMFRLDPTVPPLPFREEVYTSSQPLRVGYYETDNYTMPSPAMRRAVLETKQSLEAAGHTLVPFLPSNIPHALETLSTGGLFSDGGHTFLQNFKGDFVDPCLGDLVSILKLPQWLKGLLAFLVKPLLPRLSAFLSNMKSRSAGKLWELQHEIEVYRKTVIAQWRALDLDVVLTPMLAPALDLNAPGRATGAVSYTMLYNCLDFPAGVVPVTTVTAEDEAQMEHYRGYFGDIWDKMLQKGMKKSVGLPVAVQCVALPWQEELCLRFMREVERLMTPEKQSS

[3] = target: T3, Fatty-acid amide hydrolase 1 (Homo sapiens, UniProt O00519); assay: Inhibition of human recombinant FAAH assessed as conversion of [3H]AEA to [3H]ethanolamine after 10 mins by liquid scintillation counting
T3 sequence (O00519 whole entry): T2 sequence (whole entry)

[4] = target: T4, Monoglyceride lipase (Homo sapiens, UniProt Q99685); assay: Inhibition of human recombinant MAGL assessed as [3H]oleoylglycerol hydrolysis after 10 mins by liquid scintillation counting
T4 sequence (Q99685 whole entry): T1 sequence (whole entry)
In short: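 Purified recombinant human MAGL, 5 ng, in 50 mM Tris pH 8.0 with 0.1% BSA, preincubated with […]. Substrate [3H]-2-oleoylglycerol at 10 µM final in Tris pH 8.0 with 0.6% BSA. Reaction run 10 min at 37 °C and stopped with ice-cold 1:1 methanol/chloroform, then centrifuged. Aqueous-phase radioactivity counted by liquid scintillation; no-enzyme blanks subtracted.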

[5] = species: Homo sapiens; assay: Selectivity ratio of IC50 for human recombinant FAAH to IC50 for human recombinant MAGL by liquid scintillation counting
[6] = target: T4, Monoglyceride lipase; assay: Inhibition of human recombinant MAGL assessed as inhibition of 2-oleoylglycerol hydrolysis preincubated for 10 mins by LC/MS analysis
[7] = target: T1, Monoglyceride lipase (Homo sapiens); assay: Inhibition of human recombinant MAGL assessed as [3H]oleoylglycerol hydrolysis preincubated for 10 mins at 37 degC by liquid scintillation counting
In short: (§1)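 Purified recombinant human MAGL (5 ng; 50 mM Tris pH 8.0, 0.1% BSA) preincubated with inhibitor at the line's time and temperature. Then incubated 10 min at 37 °C with 2-OG (10 µM final; [3H]-2-OG 50,000 dpm; Tris pH 8.0 with 0.6% BSA). Stopped with ice-cold methanol:chloroform 1:1 and centrifuged. Aqueous-phase radioactivity counted by liquid scintillation. No-enzyme blanks subtracted.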

[8] = target: T1, Monoglyceride lipase (Homo sapiens); assay: Inhibition of human recombinant MAGL assessed as [3H]oleoylglycerol hydrolysis preincubated for 30 mins at 37 degC by liquid scintillation counting; in short: as §1
[9] = target: T1, Monoglyceride lipase (Homo sapiens); assay: Inhibition of human recombinant MAGL assessed as [3H]oleoylglycerol hydrolysis preincubated for 10 mins at room temperature by liquid scintillation counting; in short: as §1
[10] = target: T1, Monoglyceride lipase (Homo sapiens); assay: Inhibition of human recombinant MAGL assessed as inhibition of [3H]oleoylglycerol hydrolysis preincubated for 30 mins at room temperature by liquid scintillation counting; in short: as §1
[11] = target: T1, Monoglyceride lipase (Homo sapiens); assay: Inhibition of human recombinant MAGL assessed as [3H]oleoylglycerol hydrolysis at 10^-5 M preincubated for 5 mins measured after 15 mins by liquid scintillation counting in the presence of dithiothreitol
[12] = system: T5, Monoglyceride lipase (Homo sapiens), Q99685 [C208A]; assay: Inhibition of human MAGL C208A mutant
T5 sequence (whole entry): T1 sequence (whole entry) with C208A

[13] = system: T6, Monoglyceride lipase (Homo sapiens), Q99685 [C242A]; assay: Inhibition of human MAGL C242A mutant
T6 sequence (whole entry): T1 sequence (whole entry) with C242A

[14] = system: T7, Monoglyceride lipase (Homo sapiens), Q99685 [C201A]; assay: Inhibition of human MAGL C201A mutant
T7 sequence (whole entry): T1 sequence (whole entry) with C201A

[15] = system: T8, Monoglyceride lipase (Homo sapiens), Q99685 [C201A,C208A,C242A]; assay: Inhibition of human MAGL C201A/C208A/C242A mutant
T8 sequence (whole entry): T1 sequence (whole entry) with C201A, C208A, C242A

[16] = Selectivity ratio of IC50 for rat MAGL to IC50 for human MAGL
[17] = species: Homo sapiens; assay: Selectivity ratio of IC50 for human recombinant FAAH to IC50 for human recombinant MAGL by liquid scintillation counting of radiolabeled 2-OG hydrolysis
[18] = target: T9, Monoglyceride lipase (Rattus norvegicus, UniProt Q8R431); assay: Inhibition of rat recombinant N-terminal his-tagged MAGL expressed in Escherichia coli DH5alpha assessed as 2-oleoylglycerol hydrolysis after 10 mins by LC/MS analysis
T9 sequence (Q8R431 whole entry): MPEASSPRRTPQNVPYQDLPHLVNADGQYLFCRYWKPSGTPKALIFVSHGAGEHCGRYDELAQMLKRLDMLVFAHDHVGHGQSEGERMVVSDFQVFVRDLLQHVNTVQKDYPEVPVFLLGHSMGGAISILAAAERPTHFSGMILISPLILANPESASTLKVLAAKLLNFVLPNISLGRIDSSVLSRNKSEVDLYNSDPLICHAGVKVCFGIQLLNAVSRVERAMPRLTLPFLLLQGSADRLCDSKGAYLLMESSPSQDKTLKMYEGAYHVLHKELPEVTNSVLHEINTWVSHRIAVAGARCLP

Row | inhibition [1] | inhibition [2] | IC50 [3] | IC50 [4] | Ratio IC50 [5] | SMILES | also measured
1 | inactive | inactive | – | – | – | CCCCCCCCN1C(=O)c2ccccc2C1=O | –
2 | 72% | – | 309 µM | – | – | CCCCCCCCn1c(=O)sc2ccccc21 | –
3 | 26% | – | 129 µM | – | – | CCCCCCCCn1c(=O)oc2ccccc21 | –
4 | 55% | 43% | – | – | – | CCCCCCCCOc1nsc2ccccc12 | –
5 | inactive | inactive | – | – | – | CCCCCCCCN1Cc2ccccc2C1=O | –
6 | – | – | 44.7 µM | 275 µM | 0.16 | CCCCCCCCn1oc2ccccc2c1=O | –
7 | – | – | 35.2 µM | 1.66 µM | 21.2 | CCCCCCCCn1sc2ccccc2c1=O | IC50 [6]: 0.66 µM; IC50 [18]: 0.059 µM; inhibition [7]: Active; inhibition [8]: Active; inhibition [9]: Active; inhibition [10]: Active; inhibition [11]: inactive; inhibition [12]: Active; inhibition [13]: inactive; inhibition [14]: inactive; inhibition [15]: inactive; Ratio IC50 [16]: 11; Ratio IC50 [17]: 53

Further lines, the molecule ahead of its results:

Row | SMILES | inhibition [1] | inhibition [2] | IC50 [3] | IC50 [4] | Ratio IC50 [5] | also measured
8 | CCCCCCCCOc1noc2ccccc12 | – | – | 31.6 µM | 67.9 µM | 0.47 | –
9 | O=c1c2ccccc2sn1Cc1ccc(-c2ccccc2)cc1 | – | – | 30 µM | 0.41 µM | 73 | –
10 | CCCCCCCCn1sccc1=O [OCTHILINONE] | – | – | 18.9 µM | 1.09 µM | – | IC50 [6]: 0.14 µM
11 | CCCCCCCCN1SCCC1=O | – | – | – | – | 17.3 | inhibition [7]: Active; inhibition [8]: Active; inhibition [9]: Active; inhibition [10]: Active; inhibition [11]: inactive; inhibition [12]: inactive; inhibition [13]: inactive; inhibition [14]: inactive; inhibition [15]: inactive; Ratio IC50 [16]: 1.5; Ratio IC50 [17]: 53
12 | c1ccc(-c2ccc(COc3nsc4ccccc34)cc2)cc1 | inactive | 50% | – | – | – | –
